# In PMC12166256 (Clinical Pharmacology and Therapeutics, 2025):
# Marks after values point to notes of the source that are not given here.
# Assay: MAD study: plasma and urine pharmacokinetics
# Format: in vivo, human
# Settings: for CLR (renal clearance), mean ± SD / CLR, geometric mean: MAD steady state
# Procedure, shortened: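 Healthy males got oral doses for 14 days: 100 mg once daily fasted, or 100, 200 or 300 mg twice daily fed. Plasma was drawn pre-dose and […] on Day 1, pre-dose and at 3 h on Days 4, 7 and 12, and up to 120 h after the final Day 14 morning dose. Urine was collected over 24 h at steady state. LC–MS/MS, LLOQ 2 ng/mL; non-compartmental analysis.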
# [1] = MAD 24-hour urine Day 13, 100 mg BID fed
# [2] = MAD 24-hour urine Day 13, 100 mg QD fasted
# [3] = MAD 24-hour urine Day 13, 200 mg BID fed
# [4] = MAD 24-hour urine Day 13, 300 mg BID fed
# [5] = MAD Day 1 first dose, 100 mg BID fed
# [6] = MAD Day 1 first dose, 100 mg QD fasted
# [7] = MAD Day 1 first dose, 100 mg QD fasted, calculated by extrapolation
# [8] = MAD Day 1 first dose, 200 mg BID fed
# [9] = MAD Day 1 first dose, 300 mg BID fed
# [10] = MAD Day 14, 100 mg BID fed, n = 6
smiles,measurement,setting,value
CN1C(=O)c2cccc(OC(F)F)c2[C@H]2C[C@@H]1c1nc3ccc(-c4cnc(C5(N)CCC5)nc4)cc3n12 [Balinatunfib],time to steady state (90% CI),"BID dosing, fed",5.45 (5.36–5.92) days
same,"Fe0-24 (fraction of dose excreted unchanged in urine), mean ± SD",[1],9.41 ± 4.66%
same,"Fe0-24, geometric mean",[1],(8.18) [50] %
same,"Fe0-24 (fraction of dose excreted unchanged in urine), mean ± SD",[2],9.07 ± 1.85%
same,"Fe0-24, geometric mean",[2],(8.91) [20] %
same,"Fe0-24 (fraction of dose excreted unchanged in urine), mean ± SD",[3],11.9 ± 3.54%
same,"Fe0-24, geometric mean",[3],(11.4) [30] %
same,"Fe0-24 (fraction of dose excreted unchanged in urine), mean ± SD",[4],15.6 ± 4.40%
same,"Fe0-24, geometric mean",[4],(15.0) [28] %
same,"AUC0-12, geometric mean",[5],(324) [53] ng·h/mL
same,"AUC0-12, mean ± SD",[5],364 ± 194 ng·h/mL
same,"C av, geometric mean",[5],(27.0) [53] ng/mL
same,"C av, mean ± SD",[5],30.4 ± 16.2 ng/mL
same,"C max, geometric mean",[5],(38.1) [50] ng/mL
same,"C max, mean ± SD",[5],42.6 ± 21.2 ng/mL
same,"t max, median (min, max)",[5],"6.00 (2.00, 8.00) h"
same,"AUC0-12, geometric mean",[6],(527) [35] ng·h/mL
same,"AUC0-12, mean ± SD",[6],559 ± 194 ng·h/mL
same,"C av, geometric mean",[6],(28.1) [32] ng/mL
same,"C av, mean ± SD",[6],29.5 ± 9.33 ng/mL
same,"C max, geometric mean",[6],(83.1) [38] ng/mL
same,"C max, mean ± SD",[6],88.6 ± 34.0 ng/mL
same,"t max, median (min, max)",[6],"3.00 (3.00, 3.00) h"
same,"AUC0-24, geometric mean",[7],674 ng·h/mL
same,"AUC0-24, mean ± SD",[7],708 ± 224 ng·h/mL
same,"AUC0-12, geometric mean",[8],"(1,080) [31] ng·h/mL"
same,"AUC0-12, mean ± SD",[8],"1,130 ± 354 ng·h/mL"
same,"C av, geometric mean",[8],(90.3) [31] ng/mL
same,"C av, mean ± SD",[8],94.5 ± 29.5 ng/mL
same,"C max, geometric mean",[8],(132) [32] ng/mL
same,"C max, mean ± SD",[8],139 ± 43.9 ng/mL
same,"t max, median (min, max)",[8],"5.00 (2.00, 6.00) h"
same,"AUC0-12, geometric mean",[9],"(2,180) [32] ng·h/mL"
same,"AUC0-12, mean ± SD",[9],"2,280 ± 725 ng·h/mL"
same,"C av, geometric mean",[9],(182) [32] ng/mL
same,"C av, mean ± SD",[9],190 ± 60.4 ng/mL
same,"C max, geometric mean",[9],(268) [31] ng/mL
same,"C max, mean ± SD",[9],278 ± 85.4 ng/mL
same,"t max, median (min, max)",[9],"4.00 (3.00, 6.00) h"
same,"AUC0-tau, geometric mean","MAD Day 14, 100 mg BID fed","(1,690) [48] ng·h/mL"
same,"AUC0-tau, mean ± SD","MAD Day 14, 100 mg BID fed","1,860 ± 892 ng·h/mL"
same,"C av, geometric mean","MAD Day 14, 100 mg BID fed",(141) [48] ng/mL
same,"C av, mean ± SD","MAD Day 14, 100 mg BID fed",155 ± 74.4 ng/mL
same,"C max, geometric mean","MAD Day 14, 100 mg BID fed",(173) [46] ng/mL
same,"C max, mean ± SD","MAD Day 14, 100 mg BID fed",189 ± 86.3 ng/mL
same,"C trough, geometric mean","MAD Day 14, 100 mg BID fed",(122) [52] ng/mL
same,"C trough, mean ± SD","MAD Day 14, 100 mg BID fed",136 ± 70.8 ng/mL
same,"CLss/F, geometric mean","MAD Day 14, 100 mg BID fed",(59.1) [44] L/h
same,"CLss/F, mean ± SD","MAD Day 14, 100 mg BID fed",64.6 ± 28.2 L/h
same,"FLrel (relative fluctuation), geometric mean","MAD Day 14, 100 mg BID fed",(46.1) [20] %
same,"R ac (accumulation ratio), mean ± SD","MAD Day 14, 100 mg BID fed",5.46 ± 0.951
same,"R ac Cmax (accumulation ratio based on C max), mean ± SD","MAD Day 14, 100 mg BID fed",4.77 ± 0.730
same,"R ac, geometric mean","MAD Day 14, 100 mg BID fed",(5.38) [17]
same,"V z/F, geometric mean","MAD Day 14, 100 mg BID fed","(2,250) [51] L"
same,"t max, median (min, max)","MAD Day 14, 100 mg BID fed","3.00 (1.00, 4.00) h"
same,"t 1/2z, geometric mean",[10],(23.6) [13] h
same,"t 1/2z, mean ± SD",[10],23.8 ± 3.18 ^g h
same,"AUC0-tau, geometric mean","MAD Day 14, 100 mg QD fasted","(1,680) [27] ng·h/mL"
same,"AUC0-tau, mean ± SD","MAD Day 14, 100 mg QD fasted","1,750 ± 471 ng·h/mL"
same,"C av, geometric mean","MAD Day 14, 100 mg QD fasted",(70.0) [27] ng/mL
same,"C av, mean ± SD","MAD Day 14, 100 mg QD fasted",72.9 ± 19.6 ng/mL
same,"C max, geometric mean","MAD Day 14, 100 mg QD fasted",(153) [31] ng/mL
same,"C max, mean ± SD","MAD Day 14, 100 mg QD fasted",161 ± 49.2 ng/mL
same,"C trough, geometric mean","MAD Day 14, 100 mg QD fasted",(35.2) [31] ng/mL
same,"C trough, mean ± SD","MAD Day 14, 100 mg QD fasted",37.2 ± 11.5 ng/mL
same,"CLss/F, geometric mean","MAD Day 14, 100 mg QD fasted",(59.5) [37] L/h
same,"CLss/F, mean ± SD","MAD Day 14, 100 mg QD fasted",62.5 ± 23.4 L/h
same,"FLrel (relative fluctuation), geometric mean","MAD Day 14, 100 mg QD fasted",(168) [20] %
same,"R ac (accumulation ratio), mean ± SD","MAD Day 14, 100 mg QD fasted",2.52 ± 0.431
same,"R ac Cmax (accumulation ratio based on C max), mean ± SD","MAD Day 14, 100 mg QD fasted",1.87 ± 0.400
same,"R ac, geometric mean","MAD Day 14, 100 mg QD fasted",(2.50) [17]
same,"V z/F, geometric mean","MAD Day 14, 100 mg QD fasted","(2,530) [38] L"
same,"V z/F, mean ± SD","MAD Day 14, 100 mg QD fasted","2,700 ± 1,020 L"
same,"t 1/2z, geometric mean","MAD Day 14, 100 mg QD fasted",(29.5) [28] h
same,"t 1/2z, mean ± SD","MAD Day 14, 100 mg QD fasted",30.3 ± 8.43 h
same,"t max, median (min, max)","MAD Day 14, 100 mg QD fasted","3.00 (2.00, 4.00) h"
same,"AUC0-tau, geometric mean","MAD Day 14, 200 mg BID fed","(4,990) [37] ng·h/mL"
same,"AUC0-tau, mean ± SD","MAD Day 14, 200 mg BID fed","5,370 ± 2,010 ng·h/mL"
same,"C av, geometric mean","MAD Day 14, 200 mg BID fed",(416) [37] ng/mL
same,"C av, mean ± SD","MAD Day 14, 200 mg BID fed",448 ± 167 ng/mL
same,"C max, geometric mean","MAD Day 14, 200 mg BID fed",(511) [35] ng/mL
same,"C max, mean ± SD","MAD Day 14, 200 mg BID fed",547 ± 193 ng/mL
same,"C trough, geometric mean","MAD Day 14, 200 mg BID fed",(349) [43] ng/mL
same,"C trough, mean ± SD","MAD Day 14, 200 mg BID fed",383 ± 163 ng/mL
same,"CLss/F, geometric mean","MAD Day 14, 200 mg BID fed",(40.1) [47] L/h
same,"CLss/F, mean ± SD","MAD Day 14, 200 mg BID fed",43.7 ± 20.6 L/h
same,"FLrel (relative fluctuation), geometric mean","MAD Day 14, 200 mg BID fed",(44.7) [27] %
same,"R ac (accumulation ratio), mean ± SD","MAD Day 14, 200 mg BID fed",4.65 ± 0.654
same,"R ac Cmax (accumulation ratio based on C max), mean ± SD","MAD Day 14, 200 mg BID fed",3.91 ± 0.612
same,"R ac, geometric mean","MAD Day 14, 200 mg BID fed",(4.60) [14]
same,"V z/F, geometric mean","MAD Day 14, 200 mg BID fed","(1,380) [62] L"
same,"V z/F, mean ± SD","MAD Day 14, 200 mg BID fed","1,590 ± 983 L"
same,"t 1/2z, geometric mean","MAD Day 14, 200 mg BID fed",(23.9) [14] h
same,"t 1/2z, mean ± SD","MAD Day 14, 200 mg BID fed",24.1 ± 3.28 h
same,"t max, median (min, max)","MAD Day 14, 200 mg BID fed","3.00 (2.00, 8.00) h"
same,"AUC0-tau, geometric mean","MAD Day 14, 300 mg BID fed","(9,290) [27] ng·h/mL"
same,"AUC0-tau, mean ± SD","MAD Day 14, 300 mg BID fed","9,670 ± 2,650 ng·h/mL"
same,"C av, geometric mean","MAD Day 14, 300 mg BID fed",(774) [27] ng/mL
same,"C av, mean ± SD","MAD Day 14, 300 mg BID fed",806 ± 221 ng/mL
same,"C max, geometric mean","MAD Day 14, 300 mg BID fed",(947) [27] ng/mL
same,"C max, mean ± SD","MAD Day 14, 300 mg BID fed",982 ± 261 ng/mL
same,"C trough, geometric mean","MAD Day 14, 300 mg BID fed",(639) [32] ng/mL
same,"C trough, mean ± SD","MAD Day 14, 300 mg BID fed",676 ± 215 ng/mL
same,"CLss/F, geometric mean","MAD Day 14, 300 mg BID fed",(32.3) [37] L/h
same,"CLss/F, mean ± SD","MAD Day 14, 300 mg BID fed",33.9 ± 12.7 L/h
same,"FLrel (relative fluctuation), geometric mean","MAD Day 14, 300 mg BID fed",(46.1) [29] %
same,"R ac (accumulation ratio), mean ± SD","MAD Day 14, 300 mg BID fed",4.40 ± 1.22
same,"R ac Cmax (accumulation ratio based on C max), mean ± SD","MAD Day 14, 300 mg BID fed",3.62 ± 0.861
same,"R ac, geometric mean","MAD Day 14, 300 mg BID fed",(4.25) [28]
same,"V z/F, geometric mean","MAD Day 14, 300 mg BID fed",(991) [29] L
same,"V z/F, mean ± SD","MAD Day 14, 300 mg BID fed","1,030 ± 299 L"
same,"t 1/2z, geometric mean","MAD Day 14, 300 mg BID fed",(21.3) [23] h
same,"t 1/2z, mean ± SD","MAD Day 14, 300 mg BID fed",21.7 ± 4.92 h
same,"t max, median (min, max)","MAD Day 14, 300 mg BID fed","3.00 (2.00, 6.00) h"
same,"CLR (renal clearance), mean ± SD",100 mg BID fed,5.16 ± 2.10 L/h
same,"CLR, geometric mean",100 mg BID fed,(4.83) [41] L/h
same,"CLR (renal clearance), mean ± SD",100 mg QD fasted,5.53 ± 1.67 L/h
same,"CLR, geometric mean",100 mg QD fasted,(5.30) [30] L/h
same,"CLR (renal clearance), mean ± SD",200 mg BID fed,4.62 ± 0.862 L/h
same,"CLR, geometric mean",200 mg BID fed,(4.55) [19] L/h
same,"CLR (renal clearance), mean ± SD",300 mg BID fed,4.92 ± 0.929 L/h
same,"CLR, geometric mean",300 mg BID fed,(4.85) [19] L/h
same,accumulation,after QD dosing,2.52 fold
same,apparent volume of distribution,healthy participants,"> 1,000 L"
